Measurements reported in ChEMBL document CHEMBL1153939, “Novel antagonists of serotonin-4 receptors: synthesis and biological evaluation of pyrrolothienopyrazines” (Bioorg Med Chem, 2009).

Assays:
[1] = target: 5-hydroxytryptamine receptor 4 (Cavia porcellus, UniProt O70528); assay: Displacement of [3H]GR-113808 from 5HT4 receptor in guinea pig striatum membrane; type: cell membranes
Method in brief: (§1)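 Guinea pig membranes (15 µg protein/mL) incubated 30 min at 37 °C with 0.6 nM [3H]GR113808 in 50 mM HEPES, pH 7.4, with fixed test concentrations. Nonspecific binding defined with 10 µM serotonin.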

[2] = target: T1, 5-hydroxytryptamine receptor 3A (Homo sapiens, UniProt P46098); assay: Displacement of [3H]granisetron form 5HT3 receptor in hybrid […] cells; type: cell-based
T1 sequence (P46098 whole entry): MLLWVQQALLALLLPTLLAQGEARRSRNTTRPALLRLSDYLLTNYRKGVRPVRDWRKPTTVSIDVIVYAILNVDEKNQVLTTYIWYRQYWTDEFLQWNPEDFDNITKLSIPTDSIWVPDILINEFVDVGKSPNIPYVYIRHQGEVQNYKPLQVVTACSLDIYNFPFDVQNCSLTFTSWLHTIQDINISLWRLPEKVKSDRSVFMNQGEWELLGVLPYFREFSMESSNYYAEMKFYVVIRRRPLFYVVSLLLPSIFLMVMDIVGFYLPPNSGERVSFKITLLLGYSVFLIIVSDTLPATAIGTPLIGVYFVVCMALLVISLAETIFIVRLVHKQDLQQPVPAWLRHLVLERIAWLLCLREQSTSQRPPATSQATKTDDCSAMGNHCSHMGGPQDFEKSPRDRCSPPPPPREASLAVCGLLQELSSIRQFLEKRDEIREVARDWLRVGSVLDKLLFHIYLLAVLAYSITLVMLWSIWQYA
Method in brief: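 NG108-15 cell membranes (0.5 mg protein/mL) incubated 60 min at 25 °C with 1 nM [3H]granisetron in 50 mM Tris-HCl, pH 7.4, plus 25 mM NaCl. Percent inhibition measured at 10^-6 and 10^-7 M; for some compounds Ki calculated from 8–10-point inhibition curves (Ki ± SEM).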

[3] = test system: Mus musculus; assay: Analgesic activity in NMRI mouse assessed as reaction time taken to lick fore paw at 8 mg/kg, ip after 15 mins of administration by hot plate test; type: functional; settings: route intraperitoneal
Method in brief: (§2)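 Hot plate at 55 °C, male NMRI mice (20–24 g), groups of 10. Drug given ip in saline (10 mL/kg). Baseline latency to forepaw licking taken twice before dosing, and mice had to respond within 4–12 s. Latency read at 15 and 30 min after injection, with a 30 s cutoff. Data as mean ± SEM, ANOVA plus Fisher PLSD.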

[4] = test system: Mus musculus; assay: Analgesic activity in NMRI mouse assessed as reaction time taken to lick fore paw at 8 mg/kg, ip after 30 mins of administration by hot plate test; type: functional; settings: route intraperitoneal; method in brief: as §2
[5] = test system: Mus musculus; assay: Antinociceptive activity against acetic acid-induced writhing in NMRI mouse assessed as number of stretches at 5 mg/kg, ip by writhing test; type: functional; settings: route intraperitoneal
Method in brief: (§3)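 Groups of 8 male NMRI mice (20–24 g). Compound or reference given ip in saline (10 mL/kg) 15 min before ip 0.6% aqueous acetic acid (10 mL/kg). Stretches (back arching, pelvic rotation, hind-limb extension) counted over 10 min, beginning 10 min after acid. ANOVA + Fisher PLSD versus control.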

[6] = target: 5-hydroxytryptamine receptor 4 (Homo sapiens, UniProt Q13639); assay: Binding affinity at 5HT4 receptor
[7] = test system: Mus musculus; assay: Antinociceptive activity against acetic acid-induced writhing in NMRI mouse assessed as number of stretches at 1 mg/kg, ip by writhing test; type: functional; settings: route intraperitoneal; method in brief: as §3
[8] = test system: Mus musculus; assay: Antinociceptive activity against acetic acid-induced writhing in NMRI mouse assessed as number of stretches at 0.01 mg/kg, ip by writhing test; type: functional; settings: route intraperitoneal; method in brief: as §3
[9] = target: T1, 5-hydroxytryptamine receptor 3A; assay: Binding affinity at 5HT3 receptor
[10] = test system: Mus musculus; assay: Antinociceptive activity against acetic acid-induced writhing in NMRI mouse assessed as number of stretches at 0.1 mg/kg, ip by writhing test; type: functional; settings: route intraperitoneal; method in brief: as §3
[11] = test system: Mus musculus; assay: Acute toxicity in NMRI mouse assessed as behavioral changes at 25 mg/kg, ip by CNS activity test; type: organism-based, Central nervous system; parameters: dose 25 mg/kg, route intraperitoneal; settings: in vivo
Method in brief: (§4)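 Male NMRI mice (20–24 g) given ip drug in saline (10 mL/kg), groups of 4. Behavioural and neurological changes scored against controls by a standardized observation technique at 30 min, 3 h and 24 h post-dose. Approximate LD50 derived from deaths counted at 24 h.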

[12] = test system: Mus musculus; assay: Acute toxicity in NMRI mouse assessed as behavioral changes at 5 mg/kg, ip by CNS activity test; type: organism-based, Central nervous system; parameters: dose 5 mg/kg, route intraperitoneal; settings: in vivo; method in brief: as §4
[13] = target: 5-hydroxytryptamine receptor 2B (Homo sapiens, UniProt P41595); assay: Displacement of [3H]mesulergine from human recombinant 5HT2B receptor
[14] = target: 5-hydroxytryptamine receptor 2A (Homo sapiens, UniProt P28223); assay: Displacement of [3H]ketanserin form human recombinant 5HT2A receptor
[15] = target: 5-hydroxytryptamine receptor 7 (Homo sapiens, UniProt P34969); assay: Displacement of [3H]LSD form human recombinant 5HT7 receptor
Method in brief: (§5)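 Membranes from sf9 cells expressing human 5-HT6 (14 µg/mL) or 5-HT7 (38 µg/mL) incubated 90 min at 27 °C with 2 nM [3H]LSD in 50 mM Tris-HCl containing 10 mM MgSO4 and 0.5 mM EDTA. Nonspecific binding defined with clozapine (10 and 250 µM).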

[16] = target: T2, 5-hydroxytryptamine receptor 1A (Homo sapiens, UniProt P08908); assay: Displacement of [3H]8OH-DPAT from human recombinant 5HT1A receptor
T2 sequence (P08908 whole entry): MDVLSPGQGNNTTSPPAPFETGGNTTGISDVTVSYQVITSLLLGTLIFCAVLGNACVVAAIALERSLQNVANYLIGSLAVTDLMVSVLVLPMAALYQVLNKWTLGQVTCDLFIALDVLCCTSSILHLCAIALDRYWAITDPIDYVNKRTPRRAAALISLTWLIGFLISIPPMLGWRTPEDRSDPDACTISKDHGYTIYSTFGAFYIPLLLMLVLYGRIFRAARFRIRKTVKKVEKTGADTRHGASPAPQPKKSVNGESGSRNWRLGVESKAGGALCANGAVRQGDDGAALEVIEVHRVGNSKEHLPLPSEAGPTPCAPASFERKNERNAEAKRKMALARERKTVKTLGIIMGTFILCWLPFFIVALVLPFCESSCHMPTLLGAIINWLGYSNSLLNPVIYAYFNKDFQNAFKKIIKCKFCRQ

[17] = target: T1, 5-hydroxytryptamine receptor 3A; assay: Displacement of [3H]granisetron from human recombinant 5HT3 receptor
[18] = target: 5-hydroxytryptamine receptor 6 (Homo sapiens, UniProt P50406); assay: Displacement of [3H]LSD form human recombinant 5HT6 receptor; method in brief: as §5
[19] = target: T3, 5-hydroxytryptamine receptor 2C (Homo sapiens, UniProt P28335); assay: Displacement of [3H]mesulergine from human recombinant 5HT2C receptor
T3 sequence (P28335 whole entry): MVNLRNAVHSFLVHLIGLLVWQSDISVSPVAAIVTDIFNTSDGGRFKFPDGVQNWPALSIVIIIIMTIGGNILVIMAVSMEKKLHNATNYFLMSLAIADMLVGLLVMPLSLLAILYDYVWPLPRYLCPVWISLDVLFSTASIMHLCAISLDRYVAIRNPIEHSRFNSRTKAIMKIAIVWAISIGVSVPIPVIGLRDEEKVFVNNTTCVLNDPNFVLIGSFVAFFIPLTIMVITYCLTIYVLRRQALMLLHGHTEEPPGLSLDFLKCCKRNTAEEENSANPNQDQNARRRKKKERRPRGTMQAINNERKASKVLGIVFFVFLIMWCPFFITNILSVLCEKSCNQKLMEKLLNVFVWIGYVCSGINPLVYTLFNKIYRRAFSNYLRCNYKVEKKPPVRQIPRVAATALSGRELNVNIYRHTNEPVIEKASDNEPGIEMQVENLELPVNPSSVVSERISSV

[20] = target: 5-hydroxytryptamine receptor 4 (Cavia porcellus) (UniProt O70528); assay: Displacement of [3H]GR-113808 from 5HT4 receptor in guinea pig striatum membrane at 10 nM; type: cell membranes; method in brief: as §1
[21] = target: 5-hydroxytryptamine receptor 4 (Cavia porcellus) (UniProt O70528); assay: Displacement of [3H]GR-113808 from 5HT4 receptor in guinea pig striatum membrane at 1 uM; type: cell membranes; method in brief: as §1
[22] = test system: Mus musculus; assay: Antinociceptive activity against acetic acid-induced writhing in NMRI mouse assessed as number of stretches at 30 mg/kg, ip by writhing test; type: functional; settings: route intraperitoneal; method in brief: as §3
[23] = test system: Mus musculus; assay: Inhibition of scopolamine-induced immediate working memory deficit in NMRI mouse at 1 mg/kg, ip by Y-maze test relative to control; type: functional; parameters: scale not given: the % may be the effect or the level left; settings: route intraperitoneal
Method in brief: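 Spontaneous alternation in male NMRI mice. Scopolamine 1 mg/kg ip in saline induces the working-memory deficit; groups are saline+saline, saline+scopolamine, drug+saline and drug+scopolamine. Alternation % = actual alternations/(total arm entries − 2) × 100. ANOVA plus Fisher PLSD, p<0.05.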

5-hydroxytryptamine receptor 4 (Cavia porcellus, UniProt O70528), sequence (O70528 whole entry): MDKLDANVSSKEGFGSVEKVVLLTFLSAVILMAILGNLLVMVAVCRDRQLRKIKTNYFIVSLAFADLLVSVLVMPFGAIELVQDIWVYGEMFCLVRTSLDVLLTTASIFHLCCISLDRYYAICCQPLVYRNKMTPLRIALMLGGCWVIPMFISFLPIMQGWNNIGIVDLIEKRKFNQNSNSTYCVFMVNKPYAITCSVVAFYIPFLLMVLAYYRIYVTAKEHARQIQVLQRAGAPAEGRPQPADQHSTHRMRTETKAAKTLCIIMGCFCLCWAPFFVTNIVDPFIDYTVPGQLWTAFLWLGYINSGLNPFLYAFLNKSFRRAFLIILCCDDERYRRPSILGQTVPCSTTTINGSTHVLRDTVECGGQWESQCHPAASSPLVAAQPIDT
5-hydroxytryptamine receptor 4 (Cavia porcellus), sequence (O70528 whole entry): as above
5-hydroxytryptamine receptor 7, sequence (P34969 whole entry): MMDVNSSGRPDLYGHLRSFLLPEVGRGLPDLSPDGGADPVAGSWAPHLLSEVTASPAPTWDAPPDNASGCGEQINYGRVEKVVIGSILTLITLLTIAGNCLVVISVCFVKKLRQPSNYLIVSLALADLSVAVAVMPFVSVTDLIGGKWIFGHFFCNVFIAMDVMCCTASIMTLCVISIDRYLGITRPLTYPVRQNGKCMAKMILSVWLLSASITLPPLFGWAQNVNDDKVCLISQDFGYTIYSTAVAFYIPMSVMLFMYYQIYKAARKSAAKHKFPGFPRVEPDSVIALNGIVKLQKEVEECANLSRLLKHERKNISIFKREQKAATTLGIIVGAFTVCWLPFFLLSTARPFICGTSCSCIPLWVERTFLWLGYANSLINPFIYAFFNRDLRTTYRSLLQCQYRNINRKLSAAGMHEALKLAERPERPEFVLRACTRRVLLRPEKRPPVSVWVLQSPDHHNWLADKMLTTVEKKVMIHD
5-hydroxytryptamine receptor 4 (Homo sapiens, UniProt Q13639), sequence (Q13639 whole entry): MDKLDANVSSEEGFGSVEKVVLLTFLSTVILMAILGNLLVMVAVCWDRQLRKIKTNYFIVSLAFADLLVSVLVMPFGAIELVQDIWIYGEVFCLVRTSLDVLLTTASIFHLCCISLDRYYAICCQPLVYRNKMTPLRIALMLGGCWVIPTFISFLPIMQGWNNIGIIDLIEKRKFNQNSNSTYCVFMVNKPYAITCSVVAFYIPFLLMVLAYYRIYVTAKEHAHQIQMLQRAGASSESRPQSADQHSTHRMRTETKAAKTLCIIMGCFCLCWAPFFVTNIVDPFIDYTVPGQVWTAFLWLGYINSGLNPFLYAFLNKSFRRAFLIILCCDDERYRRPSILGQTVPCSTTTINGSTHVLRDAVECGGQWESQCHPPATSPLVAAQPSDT
5-hydroxytryptamine receptor 6, sequence (P50406 whole entry): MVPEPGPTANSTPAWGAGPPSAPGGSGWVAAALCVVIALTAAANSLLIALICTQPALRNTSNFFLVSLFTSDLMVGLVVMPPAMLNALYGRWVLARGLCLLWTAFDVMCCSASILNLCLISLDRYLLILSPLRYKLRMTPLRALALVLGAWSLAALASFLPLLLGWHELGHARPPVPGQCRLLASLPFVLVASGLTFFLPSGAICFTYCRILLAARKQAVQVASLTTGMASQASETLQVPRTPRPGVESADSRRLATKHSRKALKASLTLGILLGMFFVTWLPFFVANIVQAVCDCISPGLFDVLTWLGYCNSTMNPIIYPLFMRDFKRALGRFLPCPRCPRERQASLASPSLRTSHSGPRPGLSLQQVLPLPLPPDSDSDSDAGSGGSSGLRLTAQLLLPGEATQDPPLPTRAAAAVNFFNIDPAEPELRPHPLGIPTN
5-hydroxytryptamine receptor 2A, sequence (P28223 whole entry): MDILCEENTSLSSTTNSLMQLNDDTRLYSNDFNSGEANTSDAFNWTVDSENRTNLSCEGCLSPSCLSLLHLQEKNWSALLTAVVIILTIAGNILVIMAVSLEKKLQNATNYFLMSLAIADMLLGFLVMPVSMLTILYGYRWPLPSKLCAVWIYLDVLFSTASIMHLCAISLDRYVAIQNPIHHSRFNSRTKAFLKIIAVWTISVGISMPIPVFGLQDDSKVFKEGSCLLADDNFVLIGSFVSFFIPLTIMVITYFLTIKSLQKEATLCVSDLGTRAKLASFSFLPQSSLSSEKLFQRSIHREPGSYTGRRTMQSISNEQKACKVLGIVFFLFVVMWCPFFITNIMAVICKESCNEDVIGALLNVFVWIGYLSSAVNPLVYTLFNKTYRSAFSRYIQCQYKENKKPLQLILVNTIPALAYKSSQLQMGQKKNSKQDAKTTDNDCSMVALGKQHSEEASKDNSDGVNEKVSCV
5-hydroxytryptamine receptor 2B, sequence (P41595 whole entry): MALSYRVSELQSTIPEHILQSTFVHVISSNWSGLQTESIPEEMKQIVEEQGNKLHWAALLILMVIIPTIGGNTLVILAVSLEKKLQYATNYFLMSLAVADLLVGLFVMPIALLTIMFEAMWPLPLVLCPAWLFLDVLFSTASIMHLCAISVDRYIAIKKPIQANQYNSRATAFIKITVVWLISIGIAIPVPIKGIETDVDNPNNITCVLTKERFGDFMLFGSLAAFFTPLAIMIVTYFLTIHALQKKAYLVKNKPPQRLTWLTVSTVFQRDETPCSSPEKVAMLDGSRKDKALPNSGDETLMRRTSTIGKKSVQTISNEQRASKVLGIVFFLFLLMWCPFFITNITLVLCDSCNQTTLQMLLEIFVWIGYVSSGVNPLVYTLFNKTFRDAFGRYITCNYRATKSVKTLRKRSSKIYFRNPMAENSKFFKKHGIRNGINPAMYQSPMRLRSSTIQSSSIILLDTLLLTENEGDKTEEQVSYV

Structure (SMILES): c1ccc(CN2CCN(c3nc4ccsc4n4cccc34)CC2)cc1
- IC50 [1]: > 10000 nM
- IC50 [2]: 1.41 nM

Structure (SMILES): CN1CC[C@]23c4c5ccc(O)c4O[C@H]2[C@@H](O)C=C[C@H]3[C@H]1C5 [MORPHINE]
- Time [3]: 30 s
- Time [4]: 26 s

Structure (SMILES): CN1C(C(=O)Nc2ccccn2)=C(O)c2ccccc2S1(=O)=O [PIROXICAM]
- Activity [5]: 2.2

Structure (SMILES): Cn1cc(C(=O)OCC2CCN(CCNS(C)(=O)=O)CC2)c2ccccc21
- Ki [6]: 0.158 nM
- Activity [7]: 14.3
- Activity [8]: 21.1
- Ki [9]: > 10000 nM
- Activity [10]: 14.8

Structure (SMILES): COc1[nH]c2ccc(F)cc2c1C(=O)OCC1CCN(CCNS(C)(=O)=O)CC1
- Activity [7]: 12.9
- Activity [8]: 19.1
- Activity [10]: 13.2

Structure (SMILES): COC(=O)C(c1ccccc1)C1CCCCN1 (configuration not stated) [METHYLPHENIDATE]
- Activity [11]: Toxic

Structure (SMILES): OCCN1CCN(CCCN2c3ccccc3Sc3ccc(Cl)cc32)CC1 [PERPHENAZINE]
- Activity [12]: Toxic

Structure (SMILES): CCN1CCC(COc2nc3ccsc3n3cccc23)CC1
- IC50 [13]: 9.77 nM
- IC50 [14]: 8130 nM
- IC50 [15]: > 1000 nM
- Ki [1]: 19.1 nM
- IC50 [16]: > 100000 nM
- IC50 [17]: > 1000 nM
- IC50 [18]: > 10000 nM
- IC50 [19]: 5620 nM
- inhibition [20]: 42%
- inhibition [21]: 84%

Structure (SMILES): CC(=O)Oc1ccccc1C(=O)O [ASPIRIN]
- Activity [22]: 8.3

Structure (SMILES): COC(=O)C1=CCCN(C)C1 [ARECOLINE]
- Activity [23]: 64%
